Tests used:
[1] = Dissociation constant, pKa of the compound; type: physicochemical
[2] = biological target: T1, Lysine-specific demethylase 4C (Homo sapiens, UniProt Q9H3R0); assay: Inhibition of N-terminal his-tagged human KDM4C expressed in Escherichia coli BL21(DE3) using trimethylated peptide substrate by RFMS assay
T1 sequence (Q9H3R0 whole entry): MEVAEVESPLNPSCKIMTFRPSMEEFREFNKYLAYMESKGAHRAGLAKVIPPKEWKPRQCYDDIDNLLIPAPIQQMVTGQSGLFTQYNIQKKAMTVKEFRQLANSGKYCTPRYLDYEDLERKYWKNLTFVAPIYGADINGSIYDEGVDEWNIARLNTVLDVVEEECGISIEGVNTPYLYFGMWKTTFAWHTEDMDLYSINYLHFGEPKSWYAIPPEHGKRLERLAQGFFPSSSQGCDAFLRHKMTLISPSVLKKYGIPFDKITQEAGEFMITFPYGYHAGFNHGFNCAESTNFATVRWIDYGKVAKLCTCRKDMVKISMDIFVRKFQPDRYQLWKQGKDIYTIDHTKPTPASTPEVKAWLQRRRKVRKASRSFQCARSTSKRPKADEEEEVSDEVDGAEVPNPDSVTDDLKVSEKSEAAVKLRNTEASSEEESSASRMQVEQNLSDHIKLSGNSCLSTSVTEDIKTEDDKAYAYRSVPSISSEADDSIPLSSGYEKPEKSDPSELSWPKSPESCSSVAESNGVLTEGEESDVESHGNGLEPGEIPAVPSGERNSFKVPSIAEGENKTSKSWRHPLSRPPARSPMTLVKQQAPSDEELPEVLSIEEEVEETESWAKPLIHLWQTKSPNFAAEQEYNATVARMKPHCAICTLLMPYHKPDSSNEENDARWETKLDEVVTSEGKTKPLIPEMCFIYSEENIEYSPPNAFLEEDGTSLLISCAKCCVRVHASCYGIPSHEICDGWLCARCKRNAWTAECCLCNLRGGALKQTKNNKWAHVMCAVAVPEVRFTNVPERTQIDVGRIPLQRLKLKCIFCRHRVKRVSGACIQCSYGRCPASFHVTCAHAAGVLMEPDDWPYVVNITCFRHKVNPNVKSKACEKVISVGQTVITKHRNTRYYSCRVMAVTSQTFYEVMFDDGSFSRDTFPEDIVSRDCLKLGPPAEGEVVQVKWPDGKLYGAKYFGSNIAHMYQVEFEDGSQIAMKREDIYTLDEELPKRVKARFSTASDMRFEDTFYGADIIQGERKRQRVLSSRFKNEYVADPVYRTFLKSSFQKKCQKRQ

[3] = biological target: T1, Lysine-specific demethylase 4C; assay: Inhibition of N-terminal his-tagged full-length human KDM4C transfected in U2OS cells assessed as inhibition of H3K9Me3 demethylation for 24 hrs; type: cell-based
physchem = details: buffer, pH 7.4
Prolyl hydroxylase EGLN3 = Prolyl hydroxylase EGLN3 (Homo sapiens, UniProt Q9H6Z9); assay: Inhibition of full-length EGLN3 (unknown origin) expressed in Escherichia coli BL21(DE3) cells by HTRF assay
[4] = biological target: T1, Lysine-specific demethylase 4C; assay: Inhibition of N-terminal HALO-tagged full-length human KDM4C transfected in U2OS cells assessed as inhibition of H3K9Me3 demethylation for 24 hrs
[5] = biological target: T2, Lysine-specific demethylase 5C (Homo sapiens, UniProt P41229); assay: Inhibition of human KDM5C transfected in U2OS cells assessed as inhibition of […] demethylation for 24 hrs; type: cell-based; details: read-out: IC50
Summary of the method: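 High-content cell imaging assay in U2OS cells overexpressing KDM5C, the same cell type as the KDM4C cellular mechanistic assay. Cellular potency reported as pIC50.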

[6] = biological target: Lysine-specific demethylase 6B (Homo sapiens, UniProt O15054); assay: Inhibition of KDM6B (unknown origin) by RFMS assay
[7] = biological target: T2, Lysine-specific demethylase 5C; assay: Inhibition of KDM5C catalytic domain (1 -764 aa) (unknown origin) expressed in Sf9 cells using H3K4Me3 peptide as substrate by RFMS assay
[8] = biological target: T3, Lysine-specific demethylase 4E (Homo sapiens, UniProt B2RXH2); assay: Inhibition of KDM4E (unknown origin) by RFMS assay
T3 sequence (B2RXH2 whole entry): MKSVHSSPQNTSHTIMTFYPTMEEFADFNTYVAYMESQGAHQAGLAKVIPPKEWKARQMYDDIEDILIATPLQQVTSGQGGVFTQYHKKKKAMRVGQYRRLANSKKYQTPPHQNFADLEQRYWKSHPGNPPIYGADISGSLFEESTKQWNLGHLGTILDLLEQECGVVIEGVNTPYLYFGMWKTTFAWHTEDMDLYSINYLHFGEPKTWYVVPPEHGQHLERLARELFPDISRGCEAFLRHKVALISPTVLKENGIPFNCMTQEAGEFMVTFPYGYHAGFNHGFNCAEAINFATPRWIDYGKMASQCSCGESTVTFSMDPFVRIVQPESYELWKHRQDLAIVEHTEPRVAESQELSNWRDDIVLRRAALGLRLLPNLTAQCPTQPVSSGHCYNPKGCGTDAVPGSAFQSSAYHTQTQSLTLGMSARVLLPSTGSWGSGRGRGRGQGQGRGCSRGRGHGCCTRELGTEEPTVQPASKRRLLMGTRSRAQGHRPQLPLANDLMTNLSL

[9] = biological target: T4, Lysine-specific demethylase 4D (Homo sapiens, UniProt Q6B0I6); assay: Inhibition of KDM4D (unknown origin) by RFMS assay
T4 sequence (Q6B0I6 whole entry): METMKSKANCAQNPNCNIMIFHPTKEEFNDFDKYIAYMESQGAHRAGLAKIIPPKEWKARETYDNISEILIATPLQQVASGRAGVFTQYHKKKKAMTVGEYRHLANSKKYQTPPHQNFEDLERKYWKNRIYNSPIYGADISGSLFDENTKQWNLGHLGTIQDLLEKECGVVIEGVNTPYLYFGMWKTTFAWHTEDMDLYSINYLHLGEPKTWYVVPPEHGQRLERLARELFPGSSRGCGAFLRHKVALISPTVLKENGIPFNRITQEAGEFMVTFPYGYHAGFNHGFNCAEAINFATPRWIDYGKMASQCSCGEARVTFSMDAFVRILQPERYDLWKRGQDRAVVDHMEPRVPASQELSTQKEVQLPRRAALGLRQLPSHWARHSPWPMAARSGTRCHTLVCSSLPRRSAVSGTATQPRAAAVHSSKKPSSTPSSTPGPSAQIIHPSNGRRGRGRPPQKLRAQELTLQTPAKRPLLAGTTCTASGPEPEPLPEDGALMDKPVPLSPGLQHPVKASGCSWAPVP

[10] = biological target: T5, Lysine-specific demethylase 4A (Homo sapiens, UniProt O75164); assay: Inhibition of KDM4A (unknown origin) by RFMS assay
T5 sequence (O75164 whole entry): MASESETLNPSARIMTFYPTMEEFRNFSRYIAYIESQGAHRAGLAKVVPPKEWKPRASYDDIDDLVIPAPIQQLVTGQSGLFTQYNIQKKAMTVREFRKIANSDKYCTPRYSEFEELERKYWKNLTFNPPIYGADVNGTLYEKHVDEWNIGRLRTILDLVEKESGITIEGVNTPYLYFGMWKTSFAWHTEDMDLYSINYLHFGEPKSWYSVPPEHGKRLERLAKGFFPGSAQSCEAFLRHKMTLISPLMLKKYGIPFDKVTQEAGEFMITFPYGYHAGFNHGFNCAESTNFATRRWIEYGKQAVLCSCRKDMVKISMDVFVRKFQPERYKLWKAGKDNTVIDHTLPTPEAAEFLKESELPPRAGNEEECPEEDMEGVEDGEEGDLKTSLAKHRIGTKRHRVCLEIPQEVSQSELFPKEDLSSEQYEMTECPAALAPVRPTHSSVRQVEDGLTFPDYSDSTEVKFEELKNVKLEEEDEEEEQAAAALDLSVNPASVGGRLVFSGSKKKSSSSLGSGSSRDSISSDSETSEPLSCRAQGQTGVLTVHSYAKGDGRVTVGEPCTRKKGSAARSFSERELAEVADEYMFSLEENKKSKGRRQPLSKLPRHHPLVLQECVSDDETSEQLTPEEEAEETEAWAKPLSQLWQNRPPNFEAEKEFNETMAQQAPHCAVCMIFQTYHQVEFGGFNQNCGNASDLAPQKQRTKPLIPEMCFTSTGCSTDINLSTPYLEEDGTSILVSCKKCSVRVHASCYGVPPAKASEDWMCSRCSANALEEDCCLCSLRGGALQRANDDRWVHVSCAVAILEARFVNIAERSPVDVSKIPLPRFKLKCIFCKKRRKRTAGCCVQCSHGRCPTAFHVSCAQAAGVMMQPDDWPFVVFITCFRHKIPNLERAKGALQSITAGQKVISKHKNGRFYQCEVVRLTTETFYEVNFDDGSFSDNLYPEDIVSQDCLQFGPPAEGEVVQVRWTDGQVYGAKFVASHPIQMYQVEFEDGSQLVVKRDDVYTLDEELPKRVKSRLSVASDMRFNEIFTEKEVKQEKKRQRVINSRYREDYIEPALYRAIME

T2 sequence (P41229 whole entry): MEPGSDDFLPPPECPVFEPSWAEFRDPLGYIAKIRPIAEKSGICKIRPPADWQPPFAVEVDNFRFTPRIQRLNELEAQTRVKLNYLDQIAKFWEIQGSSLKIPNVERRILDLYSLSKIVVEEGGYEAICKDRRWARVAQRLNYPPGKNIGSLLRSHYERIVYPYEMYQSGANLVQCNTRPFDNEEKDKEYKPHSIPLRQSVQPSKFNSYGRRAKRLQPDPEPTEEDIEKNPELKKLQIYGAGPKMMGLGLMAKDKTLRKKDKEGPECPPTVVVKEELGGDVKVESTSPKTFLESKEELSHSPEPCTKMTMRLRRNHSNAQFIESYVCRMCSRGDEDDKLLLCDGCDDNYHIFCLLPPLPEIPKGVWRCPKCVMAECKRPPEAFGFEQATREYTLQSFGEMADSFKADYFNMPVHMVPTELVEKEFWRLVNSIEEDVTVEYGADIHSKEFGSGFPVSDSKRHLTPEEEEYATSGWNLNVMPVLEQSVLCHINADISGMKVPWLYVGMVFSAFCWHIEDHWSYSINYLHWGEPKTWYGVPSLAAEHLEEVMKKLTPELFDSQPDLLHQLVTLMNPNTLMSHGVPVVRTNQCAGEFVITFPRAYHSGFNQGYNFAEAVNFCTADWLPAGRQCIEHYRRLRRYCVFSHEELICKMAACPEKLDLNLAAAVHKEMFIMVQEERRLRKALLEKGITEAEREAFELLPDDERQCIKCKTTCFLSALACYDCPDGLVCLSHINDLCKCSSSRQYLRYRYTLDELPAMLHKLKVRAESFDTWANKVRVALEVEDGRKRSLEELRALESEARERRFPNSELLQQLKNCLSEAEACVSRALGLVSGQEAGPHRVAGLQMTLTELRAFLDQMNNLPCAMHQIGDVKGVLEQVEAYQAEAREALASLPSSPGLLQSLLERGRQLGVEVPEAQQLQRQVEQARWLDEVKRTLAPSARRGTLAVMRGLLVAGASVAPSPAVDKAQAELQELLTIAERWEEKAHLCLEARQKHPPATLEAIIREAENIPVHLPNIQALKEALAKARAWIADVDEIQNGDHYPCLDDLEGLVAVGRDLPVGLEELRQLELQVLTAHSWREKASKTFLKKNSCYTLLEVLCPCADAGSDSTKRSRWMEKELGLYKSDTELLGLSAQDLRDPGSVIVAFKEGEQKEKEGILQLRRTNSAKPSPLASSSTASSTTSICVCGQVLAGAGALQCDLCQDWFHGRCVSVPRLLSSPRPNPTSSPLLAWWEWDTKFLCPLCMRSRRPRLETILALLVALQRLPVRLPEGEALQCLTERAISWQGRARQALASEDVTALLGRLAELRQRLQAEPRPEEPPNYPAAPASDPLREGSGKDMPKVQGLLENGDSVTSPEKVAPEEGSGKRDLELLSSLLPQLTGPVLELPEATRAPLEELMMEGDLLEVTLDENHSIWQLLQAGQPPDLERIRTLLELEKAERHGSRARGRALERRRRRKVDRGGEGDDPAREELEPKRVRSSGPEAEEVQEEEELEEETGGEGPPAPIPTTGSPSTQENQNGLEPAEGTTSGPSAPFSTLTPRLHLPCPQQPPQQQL
Chain of Lysine-specific demethylase 6B (O15054 whole entry, the tested form may be a part): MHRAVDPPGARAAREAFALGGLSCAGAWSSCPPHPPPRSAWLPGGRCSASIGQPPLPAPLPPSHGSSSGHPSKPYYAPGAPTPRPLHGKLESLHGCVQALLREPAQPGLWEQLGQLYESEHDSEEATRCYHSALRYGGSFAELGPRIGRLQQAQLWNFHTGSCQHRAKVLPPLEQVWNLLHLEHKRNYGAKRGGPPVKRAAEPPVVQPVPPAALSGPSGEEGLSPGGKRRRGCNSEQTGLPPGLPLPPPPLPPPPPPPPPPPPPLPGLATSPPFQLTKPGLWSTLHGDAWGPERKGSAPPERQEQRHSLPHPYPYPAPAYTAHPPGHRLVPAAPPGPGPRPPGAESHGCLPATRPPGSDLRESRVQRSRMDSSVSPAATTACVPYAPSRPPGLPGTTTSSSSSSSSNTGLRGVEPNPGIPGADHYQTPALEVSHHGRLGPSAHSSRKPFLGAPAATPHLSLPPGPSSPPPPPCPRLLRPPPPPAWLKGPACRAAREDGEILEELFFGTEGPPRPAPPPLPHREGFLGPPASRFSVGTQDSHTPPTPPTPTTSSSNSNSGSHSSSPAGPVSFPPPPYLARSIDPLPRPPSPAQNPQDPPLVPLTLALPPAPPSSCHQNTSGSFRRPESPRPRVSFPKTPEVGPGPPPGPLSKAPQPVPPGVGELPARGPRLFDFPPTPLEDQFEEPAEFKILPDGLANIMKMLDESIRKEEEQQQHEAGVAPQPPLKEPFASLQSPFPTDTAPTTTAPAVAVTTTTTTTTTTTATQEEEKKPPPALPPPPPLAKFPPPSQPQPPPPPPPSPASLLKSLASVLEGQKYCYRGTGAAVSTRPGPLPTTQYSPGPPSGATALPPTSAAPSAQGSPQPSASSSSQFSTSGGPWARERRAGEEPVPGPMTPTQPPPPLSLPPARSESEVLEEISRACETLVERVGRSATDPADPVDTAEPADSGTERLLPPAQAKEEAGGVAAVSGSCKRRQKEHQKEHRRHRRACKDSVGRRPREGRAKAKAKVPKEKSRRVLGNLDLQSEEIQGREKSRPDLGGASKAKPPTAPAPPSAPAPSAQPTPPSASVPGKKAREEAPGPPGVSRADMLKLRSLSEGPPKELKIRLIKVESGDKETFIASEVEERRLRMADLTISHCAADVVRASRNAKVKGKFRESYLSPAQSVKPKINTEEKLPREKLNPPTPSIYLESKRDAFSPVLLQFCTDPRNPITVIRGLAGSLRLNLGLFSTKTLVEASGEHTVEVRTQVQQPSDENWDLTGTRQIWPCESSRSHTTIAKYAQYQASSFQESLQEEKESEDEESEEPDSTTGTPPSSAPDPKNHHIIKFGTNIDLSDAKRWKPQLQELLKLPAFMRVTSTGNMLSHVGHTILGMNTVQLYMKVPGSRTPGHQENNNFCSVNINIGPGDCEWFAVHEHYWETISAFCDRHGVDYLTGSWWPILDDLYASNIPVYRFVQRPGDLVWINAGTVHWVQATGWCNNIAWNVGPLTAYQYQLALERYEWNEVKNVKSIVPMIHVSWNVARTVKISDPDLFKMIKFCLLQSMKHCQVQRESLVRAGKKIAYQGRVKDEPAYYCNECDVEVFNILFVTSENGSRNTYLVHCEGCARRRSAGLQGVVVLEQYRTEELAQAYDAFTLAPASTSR
Chain of Prolyl hydroxylase EGLN3 (Q9H6Z9 whole entry): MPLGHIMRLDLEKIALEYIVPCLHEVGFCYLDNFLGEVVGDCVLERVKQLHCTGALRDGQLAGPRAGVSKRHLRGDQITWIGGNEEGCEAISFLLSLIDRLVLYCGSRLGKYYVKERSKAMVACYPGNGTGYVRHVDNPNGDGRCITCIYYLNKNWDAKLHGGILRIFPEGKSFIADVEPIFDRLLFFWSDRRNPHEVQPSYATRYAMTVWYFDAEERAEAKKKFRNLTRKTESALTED

Structure (SMILES)	pKa [1]	IC50 [2] [nM]	IC50 [3] [µM]	logD (physchem)	IC50 (Prolyl hydroxylase EGLN3) [µM]	IC50 [4] [nM]	IC50 [5] [nM]	IC50 [6] [µM]	IC50 [7] [nM]	IC50 [8] [nM]	IC50 [9] [nM]	IC50 [10] [nM]
CCOc1nc2cnccc2c(=O)[nH]1	7.5	1000	63.1	–	–	–	–	–	–	–	–	–
O=c1[nH]c(Oc2cnn(CC3CCCCC3)c2)nc2cnccc12	–	631	5.01	2.9	> 100	2000	2500	> 100	79.4	501	398	631

Further compounds by falling IC50 [2], results first:

pKa [1]	IC50 [2] [nM]	IC50 [3] [µM]	logD (physchem)	IC50 (Prolyl hydroxylase EGLN3) [µM]	IC50 [4] [nM]	IC50 [5] [nM]	IC50 [6] [µM]	IC50 [7] [nM]	IC50 [8] [nM]	IC50 [9] [nM]	IC50 [10] [nM]	Structure (SMILES)
8.8	12600	–	–	–	–	–	–	–	–	–	–	CCCc1nc2cnccc2c(=O)[nH]1
8.6	3160	–	–	–	–	–	–	–	–	–	–	CCNc1nc2cnccc2c(=O)[nH]1
6.8	794	> 100	–	–	–	–	–	–	–	–	–	CCSc1nc2cnccc2c(=O)[nH]1

Source: ChEMBL document CHEMBL3769320, “Cell Penetrant Inhibitors of the KDM4 and KDM5 Families of Histone Lysine Demethylases. 2. Pyrido[3,4-d]pyrimidin-4(3H)-one Derivatives” (J Med Chem, 2016)
